Data published in ChEMBL document CHEMBL1165965, “Synthesis and structure-activity relationships of 1,2,3,4-tetrahydropyrido[2,3-b]pyrazines as potent and selective inhibitors of the anaplastic lymphoma kinase” (Bioorg Med Chem, 2010).

What was measured:
[1] = target: T1, Serine/threonine-protein kinase LATS1 (Homo sapiens) (UniProt O95835); assay: Inhibition of LATS1 at 1 uM
T1 sequence (whole entry): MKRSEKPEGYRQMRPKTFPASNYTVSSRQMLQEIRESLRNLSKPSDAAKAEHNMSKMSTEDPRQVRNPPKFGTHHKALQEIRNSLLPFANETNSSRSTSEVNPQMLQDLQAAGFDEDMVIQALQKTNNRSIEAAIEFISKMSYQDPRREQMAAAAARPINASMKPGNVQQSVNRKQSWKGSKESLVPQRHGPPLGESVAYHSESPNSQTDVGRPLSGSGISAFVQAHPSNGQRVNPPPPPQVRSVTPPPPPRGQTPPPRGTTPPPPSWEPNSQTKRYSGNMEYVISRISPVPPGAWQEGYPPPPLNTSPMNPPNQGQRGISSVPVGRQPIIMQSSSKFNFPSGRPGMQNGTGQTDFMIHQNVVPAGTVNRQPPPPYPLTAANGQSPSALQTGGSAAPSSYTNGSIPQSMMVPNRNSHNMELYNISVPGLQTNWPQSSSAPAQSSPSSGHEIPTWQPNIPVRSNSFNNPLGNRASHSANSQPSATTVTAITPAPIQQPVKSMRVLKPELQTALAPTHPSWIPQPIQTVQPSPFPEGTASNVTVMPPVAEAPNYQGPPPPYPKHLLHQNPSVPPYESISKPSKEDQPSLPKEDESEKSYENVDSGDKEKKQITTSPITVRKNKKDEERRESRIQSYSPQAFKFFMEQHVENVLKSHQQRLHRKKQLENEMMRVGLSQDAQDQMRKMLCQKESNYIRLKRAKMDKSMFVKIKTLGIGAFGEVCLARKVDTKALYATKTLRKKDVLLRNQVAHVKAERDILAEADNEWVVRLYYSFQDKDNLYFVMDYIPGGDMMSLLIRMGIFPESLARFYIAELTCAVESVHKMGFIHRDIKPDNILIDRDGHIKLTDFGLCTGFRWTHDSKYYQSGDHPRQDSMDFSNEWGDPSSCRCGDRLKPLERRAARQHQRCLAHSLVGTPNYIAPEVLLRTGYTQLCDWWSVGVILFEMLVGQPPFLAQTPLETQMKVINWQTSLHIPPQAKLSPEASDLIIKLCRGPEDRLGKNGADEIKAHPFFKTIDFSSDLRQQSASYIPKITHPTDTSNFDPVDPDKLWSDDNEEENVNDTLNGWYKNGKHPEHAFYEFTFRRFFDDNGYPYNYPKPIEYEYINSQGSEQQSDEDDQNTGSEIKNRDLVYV

[2] = target: T2, Protein kinase C epsilon type (Homo sapiens) (UniProt Q02156); assay: Inhibition of PRKCE at 1 uM
T2 sequence (whole entry): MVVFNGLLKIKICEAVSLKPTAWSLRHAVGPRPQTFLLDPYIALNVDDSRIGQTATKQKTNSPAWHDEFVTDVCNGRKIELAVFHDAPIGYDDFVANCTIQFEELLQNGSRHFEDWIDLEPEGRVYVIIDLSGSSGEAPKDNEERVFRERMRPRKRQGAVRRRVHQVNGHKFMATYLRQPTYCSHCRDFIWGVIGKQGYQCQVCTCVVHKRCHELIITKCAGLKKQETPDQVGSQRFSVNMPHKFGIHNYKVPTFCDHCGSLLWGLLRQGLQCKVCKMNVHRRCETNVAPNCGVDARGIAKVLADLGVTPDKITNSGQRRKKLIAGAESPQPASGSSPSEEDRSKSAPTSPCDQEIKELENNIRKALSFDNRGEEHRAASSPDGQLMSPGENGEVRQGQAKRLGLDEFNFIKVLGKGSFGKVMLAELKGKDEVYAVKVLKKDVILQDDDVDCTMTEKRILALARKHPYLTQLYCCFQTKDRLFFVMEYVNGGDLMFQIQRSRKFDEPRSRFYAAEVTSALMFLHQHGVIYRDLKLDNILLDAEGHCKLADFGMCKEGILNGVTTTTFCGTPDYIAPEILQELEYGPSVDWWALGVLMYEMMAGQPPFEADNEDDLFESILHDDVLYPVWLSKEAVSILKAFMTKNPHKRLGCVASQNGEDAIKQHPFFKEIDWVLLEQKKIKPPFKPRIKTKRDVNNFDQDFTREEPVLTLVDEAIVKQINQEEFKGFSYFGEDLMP

[3] = target: Tyrosine-protein kinase Srms (Homo sapiens) (UniProt Q9H3Y6); assay: Inhibition of SRMS at 1 uM
[4] = target: T3, Serine/threonine-protein kinase TNNI3K (Homo sapiens) (UniProt Q59H18); assay: Inhibition of TNNI3K at 1 uM
T3 sequence (whole entry): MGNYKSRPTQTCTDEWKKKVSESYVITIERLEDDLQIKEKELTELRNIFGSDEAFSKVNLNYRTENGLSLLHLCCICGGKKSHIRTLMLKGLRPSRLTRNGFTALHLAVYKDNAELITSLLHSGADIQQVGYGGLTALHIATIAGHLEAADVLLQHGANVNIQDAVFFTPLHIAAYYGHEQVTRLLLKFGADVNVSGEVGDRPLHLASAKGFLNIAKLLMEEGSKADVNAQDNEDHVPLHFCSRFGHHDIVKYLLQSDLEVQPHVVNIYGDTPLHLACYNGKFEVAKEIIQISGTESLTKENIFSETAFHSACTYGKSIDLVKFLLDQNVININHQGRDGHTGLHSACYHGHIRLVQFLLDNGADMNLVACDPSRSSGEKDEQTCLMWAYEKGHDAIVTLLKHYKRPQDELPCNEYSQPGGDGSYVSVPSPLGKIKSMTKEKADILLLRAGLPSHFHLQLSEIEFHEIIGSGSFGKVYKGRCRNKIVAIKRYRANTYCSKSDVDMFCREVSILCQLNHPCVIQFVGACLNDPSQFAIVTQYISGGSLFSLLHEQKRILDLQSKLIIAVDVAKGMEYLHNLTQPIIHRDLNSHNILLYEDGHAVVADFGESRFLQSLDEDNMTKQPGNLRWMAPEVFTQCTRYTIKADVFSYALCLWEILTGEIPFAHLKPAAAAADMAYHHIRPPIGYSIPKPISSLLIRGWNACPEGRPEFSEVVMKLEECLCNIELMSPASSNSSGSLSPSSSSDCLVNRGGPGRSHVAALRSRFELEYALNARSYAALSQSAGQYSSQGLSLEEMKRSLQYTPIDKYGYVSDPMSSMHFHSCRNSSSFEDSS

[5] = target: Epidermal growth factor receptor (Homo sapiens) (UniProt P04626+P00533+Q15303+P21860); assay: Inhibition of EGFR L747-T751del, Sins mutant at 1 uM; assay type: protein assay
In short: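 Single-concentration screen using Ambit Bioscience KINOMEscan technology across a panel of 250–400 kinases. Per-kinase inhibition from this screen was summarized as S(90), the fraction of kinases inhibited by more than 90%.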

Tyrosine-protein kinase Srms (Homo sapiens), sequence (Q9H3Y6 whole entry): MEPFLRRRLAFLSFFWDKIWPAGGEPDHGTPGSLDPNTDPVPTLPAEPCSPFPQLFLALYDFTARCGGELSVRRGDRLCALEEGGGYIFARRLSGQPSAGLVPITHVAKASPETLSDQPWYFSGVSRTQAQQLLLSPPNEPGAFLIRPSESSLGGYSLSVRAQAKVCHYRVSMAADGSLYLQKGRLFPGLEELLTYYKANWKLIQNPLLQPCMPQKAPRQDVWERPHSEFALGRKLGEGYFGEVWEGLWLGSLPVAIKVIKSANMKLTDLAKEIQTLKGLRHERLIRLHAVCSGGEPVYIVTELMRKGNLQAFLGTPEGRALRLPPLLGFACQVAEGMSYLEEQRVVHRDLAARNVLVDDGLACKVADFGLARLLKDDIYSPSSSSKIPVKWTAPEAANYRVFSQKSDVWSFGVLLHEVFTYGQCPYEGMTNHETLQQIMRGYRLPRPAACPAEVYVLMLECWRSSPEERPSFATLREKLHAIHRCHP

Compound	inhibition [1] [%]	inhibition [2] [%]	inhibition [3] [%]	inhibition [4] [%]	inhibition [5] [%]
CN1CCN(c2ccc(-c3cnc4c(c3)N(Cc3cc(Cl)ccc3C(F)(F)F)CCN4)cn2)CC1	< 50	< 50	< 50	< 50	< 50
CN1CCN(c2ccc(-c3cnc4c(c3)N(Cc3cc(F)ccc3F)CCN4)cn2)CC1	< 50	< 50	< 50	< 50	< 50
CN1CCN(c2ccc(-c3cnc4c(c3)N(Cc3cc(Cl)ccc3Cl)CCN4)cn2)CC1	< 50	< 50	< 50	< 50	< 50
CN1CCN(c2ccc(-c3cnc4c(c3)N(Cc3c(F)ccc(F)c3Cl)CCN4)cn2)CC1	< 50	< 50	< 50	< 50	< 50
FC(F)(F)c1ccc(Cl)cc1CN1CCNc2ncc(-c3ccnc(N4CCNCC4)c3)cc21	< 50	< 50	< 50	< 50	< 50

Next, values leading:

inhibition [1] [%]	inhibition [2] [%]	inhibition [3] [%]	inhibition [4] [%]	inhibition [5] [%]	Compound
< 50	< 50	< 50	< 50	< 50	CC(=O)N1CCN(c2cc(-c3cnc4c(c3)N(Cc3cc(Cl)ccc3C(F)(F)F)CCN4)ccn2)CC1
–	–	–	< 50	< 50	O=C(O)c1ccc(-c2cnc3c(c2)N(Cc2cc(Cl)ccc2C(F)(F)F)CCN3)cc1
–	–	–	< 50	< 50	O=C(c1ccc(-c2cnc3c(c2)N(Cc2cc(Cl)ccc2C(F)(F)F)CCN3)cc1)N1CCCCC1
–	–	< 50	< 50	< 50	COC1CCN(C(=O)c2ccc(-c3cnc4c(c3)N(Cc3cc(Cl)ccc3C(F)(F)F)CCN4)cc2)CC1
–	–	< 50	< 50	< 50	O=C(c1ccc(-c2cnc3c(c2)N(Cc2cc(Cl)ccc2C(F)(F)F)CCN3)cc1)N1CCC(N2CCCC2)CC1
